Reference: ChEMBL document CHEMBL3779898, “3,3'-OH curcumin causes apoptosis in HepG2 cells through ROS-mediated pathway” (Eur J Med Chem, 2016)
The source made the active and inactive calls. The calls are words filed in the database; no cut-off is given here.

Assays:
HepG2 [1] = experiment: Cytotoxicity against human HepG2 cells assessed as reduction in cell viability after 48 hrs by MTT assay; format: functional, cell-based; details: HepG2, 48 h
In short: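 HepG2 seeded at 3×10^3/well, grown 24 h, then exposed to compounds for 48 h. MTT (0.5 mg/mL) added for 4 h, formazan dissolved in DMSO, absorbance read at 570 nm. IC50 = concentration giving 50% loss of viability; mean ± SD of three determinations.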

HepG2 [2] = experiment: Induction of apoptosis in human HepG2 cells assessed as early apoptotic cells at 5 mM after 24 hrs by Annexin V-FITC/propidium iodide staining based flow cytometry (reference value: 2.8%); format: functional
In short: (§1)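 HepG2 plated at 5×10^5/well, grown 24 h, then treated 24 h; where indicated, 1 h pretreatment with 5 mM GSH or NAC. Cells stained with Annexin V-FITC/PI; 10,000 cells per sample analysed by flow cytometry into early apoptotic, late apoptotic and necrotic quadrants; triplicate.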

HepG2 [3] = experiment: Induction of apoptosis in human HepG2 cells assessed as late apoptotic cells at 5 mM after 24 hrs by Annexin V-FITC/propidium iodide staining based flow cytometry (reference value: 5.4%); format: functional; in short: as §1
HepG2 [4] = experiment: Induction of apoptosis in human HepG2 cells assessed as necrotic cells at 5 mM after 24 hrs by Annexin V-FITC/propidium iodide staining based flow cytometry (reference value: 1.6%); format: functional; in short: as §1
Serum = experiment: Stability in RPMI-1640 medium containing 10% fetal calf serum at 25 uM incubated for 20 to 120 mins at 25 degC; format: ADME, Bos taurus; details: cattle
HepG2 [5] = experiment: Potency index, ratio of curcumin IC50 to compound IC50 for human HepG2 cells; format: functional
In short: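 Derived from MTT IC50 values in HepG2 after 48 h treatment, means of three determinations.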

HepG2 [6] = experiment: Induction of apoptosis in human HepG2 cells assessed as early apoptotic cells at 12.5 uM after 24 hrs by Annexin V-FITC/propidium iodide staining based flow cytometry (reference value: 2.8%); format: functional; in short: as §1
HepG2 [7] = experiment: Induction of apoptosis in human HepG2 cells assessed as early apoptotic cells at 25 uM after 24 hrs by Annexin V-FITC/propidium iodide staining based flow cytometry (reference value: 2.8%); format: functional; in short: as §1
HepG2 [8] = experiment: Induction of apoptosis in human HepG2 cells assessed as early apoptotic cells at 37.5 uM after 24 hrs by Annexin V-FITC/propidium iodide staining based flow cytometry (reference value: 2.8%); format: functional; in short: as §1
HepG2 [9] = experiment: Induction of apoptosis in human HepG2 cells assessed as early apoptotic cells at 50 uM after 24 hrs by Annexin V-FITC/propidium iodide staining based flow cytometry (reference value: 2.8%); format: functional; in short: as §1
HepG2 [10] = experiment: Induction of apoptosis in human HepG2 cells assessed as early apoptotic cells at 50 uM after 24 hrs pretreated with 5 mM glutathione for 1 hr by Annexin V-FITC/propidium iodide staining based flow cytometry (reference value: 2.8%); format: functional; in short: as §1
HepG2 [11] = experiment: Induction of apoptosis in human HepG2 cells assessed as early apoptotic cells at 50 uM after 24 hrs pretreated with 5 mM N-acetylcysteine for 1 hr by Annexin V-FITC/propidium iodide staining based flow cytometry (reference value: 2.8%); format: functional; in short: as §1
HepG2 [12] = experiment: Induction of apoptosis in human HepG2 cells assessed as late apoptotic cells at 12.5 uM after 24 hrs by Annexin V-FITC/propidium iodide staining based flow cytometry (reference value: 5.4%); format: functional; in short: as §1
HepG2 [13] = experiment: Induction of apoptosis in human HepG2 cells assessed as late apoptotic cells at 25 uM after 24 hrs by Annexin V-FITC/propidium iodide staining based flow cytometry (reference value: 5.4%); format: functional; in short: as §1
HepG2 [14] = experiment: Induction of apoptosis in human HepG2 cells assessed as late apoptotic cells at 37.5 uM after 24 hrs by Annexin V-FITC/propidium iodide staining based flow cytometry (reference value: 5.4%); format: functional; in short: as §1
HepG2 [15] = experiment: Induction of apoptosis in human HepG2 cells assessed as late apoptotic cells at 50 uM after 24 hrs by Annexin V-FITC/propidium iodide staining based flow cytometry (reference value: 5.4%); format: functional; in short: as §1
HepG2 [16] = experiment: Induction of apoptosis in human HepG2 cells assessed as late apoptotic cells at 50 uM after 24 hrs pretreated with 5 mM glutathione for 1 hr by Annexin V-FITC/propidium iodide staining based flow cytometry (reference value: 5.4%); format: functional; in short: as §1
HepG2 [17] = experiment: Induction of apoptosis in human HepG2 cells assessed as late apoptotic cells at 50 uM after 24 hrs pretreated with 5 mM N-acetylcysteine for 1 hr by Annexin V-FITC/propidium iodide staining based flow cytometry (reference value: 5.4%); format: functional; in short: as §1
HepG2 [18] = experiment: Induction of apoptosis in human HepG2 cells assessed as necrotic cells at 12.5 uM after 24 hrs by Annexin V-FITC/propidium iodide staining based flow cytometry (reference value: 1.6%); format: functional; in short: as §1
HepG2 [19] = experiment: Induction of apoptosis in human HepG2 cells assessed as necrotic cells at 25 uM after 24 hrs by Annexin V-FITC/propidium iodide staining based flow cytometry (reference value: 1.6%); format: functional; in short: as §1
HepG2 [20] = experiment: Induction of apoptosis in human HepG2 cells assessed as necrotic cells at 37.5 uM after 24 hrs by Annexin V-FITC/propidium iodide staining based flow cytometry (reference value: 1.6%); format: functional; in short: as §1
HepG2 [21] = experiment: Induction of apoptosis in human HepG2 cells assessed as necrotic cells at 50 uM after 24 hrs by Annexin V-FITC/propidium iodide staining based flow cytometry (reference value: 1.6%); format: functional; in short: as §1
HepG2 [22] = experiment: Induction of apoptosis in human HepG2 cells assessed as necrotic cells at 50 uM after 24 hrs pretreated with 5 mM glutathione for 1 hr by Annexin V-FITC/propidium iodide staining based flow cytometry (reference value: 1.6%); format: functional; in short: as §1
HepG2 [23] = experiment: Induction of apoptosis in human HepG2 cells assessed as necrotic cells at 50 uM after 24 hrs pretreated with 5 mM N-acetylcysteine for 1 hr by Annexin V-FITC/propidium iodide staining based flow cytometry (reference value: 1.6%); format: functional; in short: as §1
HepG2 [24] = experiment: Induction of apoptosis in human HepG2 cells after 24 hrs by Annexin V-FITC/propidium iodide staining based flow cytometry; format: functional, cell-based; in short: as §1
HepG2 [25] = experiment: Induction of intracellular ROS production in human HepG2 cells at 50 uM after 6 hrs by DCFH-DA staining based flow cytometry relative to control; format: functional
In short: (§2)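 Cells treated with 50 μM compound for 6 h, with or without 1 h catalase pretreatment; stained with 3 μM DCFH-DA for 30 min at 37 °C in the dark, washed, DCF fluorescence read by flow cytometry (488/530 nm); triplicate.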

HepG2 [26] = experiment: Induction of intracellular ROS production in human HepG2 cells at 50 uM after 6 hrs by DCFH-DA staining based flow cytometry in presence of catalase; format: functional, cell-based; in short: as §2
HepG2 [27] = experiment: Induction of superoxide radical generation production in human HepG2 cells at 50 uM incubated for 6 hrs by DHE staining based flow cytometry; format: functional, cell-based
In short: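 Cells incubated 6 h with 50 μM compound, stained with 3 μM DHE for 30 min at 37 °C in the dark, and analysed by flow cytometry; triplicate.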

HepG2 [28] = experiment: Cellular uptake in human HepG2 cells at 50 uM after 1 hr; format: ADME, cell-based; details: hepg2, 1 h
In short: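 HepG2 cells exposed to 50 μM for varying incubation periods; cells lysed, lysate extracted with methanol, and uptake estimated by absorbance of the extract.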

HepG2 [29] = experiment: Induction of intracellular ROS production in human HepG2 cells assessed as decrease in GSH/GSSG ratio incubated for 6 hrs by glutathione reductase-DTNB recycling assay; format: functional, cell-based
In short: (§3)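 HepG2 (5×10^5/well) grown 24 h, treated 6 h, then lysed in ice-cold 10 mM HCl by three freeze–thaw cycles; part of lysate used for protein. Proteins precipitated with 6.5% 5-sulfosalicylic acid; supernatant assayed for total GSH and GSSG by glutathione reductase–DTNB recycling; triplicate.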

HepG2 [30] = experiment: Induction of intracellular ROS production in human HepG2 cells assessed as decrease in GSH/GSSG ratio at 50 uM incubated for 6 hrs by glutathione reductase-DTNB recycling assay relative to control; format: functional; in short: as §3
HepG2 [31] = experiment: Induction of lipid peroxidation in human HepG2 cells assessed as increase in malondialdehyde formation after 18 hrs; format: functional, cell-based
In short: (§4)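 HepG2 (5×10^5/well) grown 24 h, treated 18 h at 6.25, 25, 37.5 or 50 μM, lysed in ice-cold water by freeze–thaw. Lysate heated 1 h at 95 °C with 0.4% thiobarbituric acid, 0.5% SDS, 9.4% acetic acid (pH 3.5), centrifuged, A532 read. MDA quantified against a tetramethoxypropane standard curve, expressed as pmol/mg protein; triplicate.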

HepG2 [32] = experiment: Induction of lipid peroxidation in human HepG2 cells assessed as increase in malondialdehyde formation at 50 uM after 18 hrs relative to control; format: functional; in short: as §4
HepG2 [33] = experiment: Cytotoxicity against human HepG2 cells assessed as reduction in cell viability at 50 uM after 48 hrs by MTT assay in presence of 5mM glutathione; format: functional, cell-based
In short: (§5)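 HepG2 cells pretreated 1 h with 5 mM NAC or 5 mM GSH, then exposed to 50 μM test compound; viability measured by MTT (0.5 mg/mL, 4 h, DMSO solubilisation, 570 nm).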

HepG2 [34] = experiment: Cytotoxicity against human HepG2 cells assessed as reduction in cell viability at 50 uM after 48 hrs by MTT assay in presence of 5mM N-acetylcysteine; format: functional, cell-based; in short: as §5
HepG2 [35] = experiment: Induction of intracellular ROS production in human HepG2 cells at 50 uM after 3 to 6 hrs by DCFH-DA staining based flow cytometry in presence of 5mM glutathione; format: functional, cell-based
In short: (§6)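 HepG2 pretreated 1 h with 5 mM GSH or 5 mM NAC, then exposed to 50 μM compound for the indicated time; loaded with 3 μM DCFH-DA for 30 min at 37 °C in the dark, washed with PBS, DCF fluorescence read by flow cytometry (ex 488, em 530 nm).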

HepG2 [36] = experiment: Induction of intracellular ROS production in human HepG2 cells at 50 uM after 3 to 6 hrs by DCFH-DA staining based flow cytometry in presence of 5mM N-acetylcysteine; format: functional, cell-based; in short: as §6
HepG2 [37] = experiment: Induction of mitochondrial membrane potential loss in human HepG2 cells at 50 uM after 18 hrs by rhodamine 123 staining based flow cytometry in presence of 5mM glutathione; format: functional, cell-based
In short: (§7)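 HepG2 pretreated 1 h with 5 mM GSH or 5 mM NAC, then exposed to 50 μM compound for the indicated time; Rhodamine 123 fluorescence measured by flow cytometry; triplicate.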

HepG2 [38] = experiment: Induction of mitochondrial membrane potential loss in human HepG2 cells at 50 uM after 18 hrs by rhodamine 123 staining based flow cytometry in presence of 5mM N-acetylcysteine; format: functional, cell-based; in short: as §7

## COc1ccc(/C=C/C(=O)CC(=O)/C=C/c2ccc(OC)cc2)cc1
HepG2 [1]
  IC50: > 200 µM

## COc1ccccc1/C=C/C(=O)CC(=O)/C=C/c1ccccc1OC
HepG2 [1]
  IC50: 125 µM

## N[C@@H](CCC(=O)N[C@@H](CS)C(=O)NCC(=O)O)C(=O)O [GLUTATHIONE]
HepG2 [2]
  Activity: 2.5%
HepG2 [3]
  Activity: 5.5%
HepG2 [4]
  Activity: 2.1%

## O=C(/C=C/c1ccccc1C(F)(F)F)CC(=O)/C=C/c1ccccc1C(F)(F)F
HepG2 [1]
  IC50: > 200 µM

## CC(=O)N[C@@H](CS)C(=O)O [ACETYLCYSTEINE]
HepG2 [2]
  Activity: 2.6%
HepG2 [3]
  Activity: 6.6%
HepG2 [4]
  Activity: 1.9%

## O=C(/C=C/c1ccccc1O)CC(=O)/C=C/c1ccccc1O
HepG2 [1]
  IC50: 50 µM

## O=C(/C=C/c1cccc(O)c1)CC(=O)/C=C/c1cccc(O)c1
HepG2 [1]
  IC50: 15.1 µM
Serum
  Stability: Stable
HepG2 [5]
  Ratio IC50: 3.5
HepG2 [6]
  Activity: 2.8%
HepG2 [7]
  Activity: 7%
HepG2 [8]
  Activity: 19.1%
HepG2 [9]
  Activity: 1.4%
HepG2 [10]
  Activity: 3%
HepG2 [11]
  Activity: 2.8%
HepG2 [12]
  Activity: 5.7%
HepG2 [13]
  Activity: 12.4%
HepG2 [14]
  Activity: 28.5%
HepG2 [15]
  Activity: 80.2%
HepG2 [16]
  Activity: 6.3%
HepG2 [17]
  Activity: 6.8%
HepG2 [18]
  Activity: 2.8%
HepG2 [19]
  Activity: 7%
HepG2 [20]
  Activity: 45%
HepG2 [21]
  Activity: 7.6%
HepG2 [22]
  Activity: 2%
HepG2 [23]
  Activity: 2.2%
HepG2 [24]
  Activity: Dose-dependent effect
HepG2 [25]
  fold change (FC): 5
HepG2 [26]
  Activity: inactive
HepG2 [27]
  Activity: inactive
HepG2 [28]
  Drug uptake: Active
HepG2 [29]
  Activity: Dose-dependent effect
HepG2 [30]
  fold change (FC): 2
HepG2 [31]
  Activity: Dose-dependent effect
HepG2 [32]
  fold change (FC): 1
HepG2 [33]
  Activity: inactive
HepG2 [34]
  Activity: inactive
HepG2 [35]
  Activity: inactive
HepG2 [36]
  Activity: inactive
HepG2 [37]
  Activity: inactive
HepG2 [38]
  Activity: inactive
